The results in this text go back to ChEMBL document CHEMBL1125383, “Benzazepinone calcium channel blockers. 4. Structure-activity overview and intracellular binding site” (J Med Chem, 1992).

Data set [1] has as its target T1, Voltage-gated L-type calcium channel (Rattus norvegicus, UniProt P22002+Q02485+P27732). The data set is described as follows: Percentage decrease in blood pressure at a dose of 135 uM/kg for 0-6 h in spontaneously hypertensive rats. Type of data set: functional, tissue-based. Summed up: (§1)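 Spontaneously hypertensive rats, n = 5, given 135 µmol/kg orally; systolic pressure recorded directly; maximum percent fall from predrug control noted within 0-6, 6-12 and 12-18 h windows after dosing; mean of five rats.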

For data set [2], the target named is T1, Voltage-gated L-type calcium channel. Description: Percentage decrease in blood pressure at a dose of 135 uM/kg for 12-18 hr in spontaneously hypertensive rats. It is filed as functional, tissue-based. Summed up:
as §1

Data set [3] shares this target. The data set is described as follows: Percentage decrease in blood pressure at a dose of 135 uM/kg for 6-12 hr in spontaneously hypertensive rats. It is filed as functional, tissue-based. Summed up: as §1
Data set [4] in a line: Concentration required to cause 50% relaxation of maximal contraction in circumferential rabbit aorta strips in response to KCl (100 mM). Type of data set: functional, tissue-based, Oryctolagus cuniculus.

The structures appear in SMILES notation.

As usually defined, the IC50 is the midpoint of a concentration-inhibition curve. Consider `COc1ccc([C@@H]2Cc3c(cccc3C(F)(F)F)N(CCN(C)CCCCc3ccccc3)C(=O)[C@@H]2OC(C)=O)cc1`, for which the “Decrease in blood pressure” value in data set [1] is reported as 28%; in data set [2] it was 24%; in data set [3], 23%. The molecule further showed a concentration for half-maximal inhibition (IC50) in data set [4] (Oryctolagus cuniculus, Aorta) of 73 nM.
Regarding `C=CCN(C)CCN1C(=O)[C@H](OC(C)=O)[C@H](c2ccc(OC)cc2)Cc2c1cccc2C(F)(F)F`, the results for the “Decrease in blood pressure” value in data set [1], in data set [2] and in data set [3] were 28%, 25% and 26%, respectively. Further, 170 nM corresponded to half-maximal inhibition in data set [4] (Oryctolagus cuniculus, Aorta) (IC50).
As for `COc1ccc([C@@H]2Cc3c(cccc3C(F)(F)F)N(CCN3CCCC3)C(=O)[C@@H]2C)cc1`, the “Decrease in blood pressure” value in data set [1] is given as 8%; in data set [2] it was 11%; in data set [3], 10%. In data set [4] (Oryctolagus cuniculus, Aorta), the half-inhibitory concentration (IC50) was 1100 nM.
Turning to `CNCCN1C(=O)[C@H](OC(C)=O)[C@H](c2ccc(OCOC)cc2)Cc2c1cccc2C(F)(F)F`, the “Decrease in blood pressure” value in data set [1] was 6%; in data set [2] it was 8%; in data set [3], 8%.
Turning to `CNCCN1C(=O)[C@H](OC(C)=O)[C@H](c2ccc(OC)cc2)Cc2c1cccc2C(F)(F)F`, the “Decrease in blood pressure” value came out at 32% in data set [1], 32% in data set [2] and 34% in data set [3].
With `CNCCN1C(=O)[C@H](OC(C)=O)[C@H](c2ccc(OCCOC)cc2)Cc2c1cccc2C(F)(F)F`, the “Decrease in blood pressure” value in data set [1] is 5%; in data set [2], 7%; in data set [3] it was 5%. In data set [4] (Oryctolagus cuniculus, Aorta), this molecule returned an IC50 of 39000 nM.
Take `COc1ccc([C@@H]2Cc3c(cccc3C(F)(F)F)N(CCCN(C)C)C(=O)[C@@H]2C)cc1`: the “Decrease in blood pressure” value was found to be 24% in data set [1], 24% in data set [2] and 22% in data set [3]. The molecule also came in with an IC50 in data set [4] (Oryctolagus cuniculus, Aorta) of 1100 nM.
For `CCc1ccc([C@@H]2Cc3c(cccc3C(F)(F)F)N(CCN(C)C)C(=O)[C@@H]2C)cc1`, the “Decrease in blood pressure” value was determined as 20% in data set [1], 13% in data set [2] and 14% in data set [3]. In data set [4] (Oryctolagus cuniculus, Aorta), this molecule gave an IC50 of 2400 nM.
`CCCN(C)CCN1C(=O)[C@H](OC(C)=O)[C@H](c2ccc(OC)cc2)Cc2c1cccc2C(F)(F)F`: the “Decrease in blood pressure” value in data set [1] was 27%; in data set [2] it was 28%; in data set [3], 26%. Moreover, the IC50 in data set [4] (Oryctolagus cuniculus, Aorta) is 190 nM.
Regarding `COc1ccc([C@@H]2Cc3c(cccc3C(F)(F)F)N(CCN(C)C(C)=O)C(=O)[C@@H]2O)cc1`, the IC50 in data set [4] (Oryctolagus cuniculus, Aorta) was found to be 2200 nM.
In the case of `C#CCN(C)CCN1C(=O)[C@H](OC(C)=O)[C@H](c2ccc(OC)cc2)Cc2c1cccc2C(F)(F)F`, the entries for the “Decrease in blood pressure” value in data set [1], in data set [2] and in data set [3] were 26%, 25% and 25%, respectively. In addition, the concentration for half-maximal inhibition (IC50) in data set [4] (Oryctolagus cuniculus, Aorta) came to 3300 nM.
With `CSc1ccc([C@@H]2Cc3c(cccc3C(F)(F)F)N(CCN(C)C)C(=O)[C@@H]2C)cc1`, the “Decrease in blood pressure” value in data set [1] was determined as 12%; in data set [2], 5%; in data set [3] it was 8%. For the same molecule, the IC50 in data set [4] (Oryctolagus cuniculus, Aorta) was found to be 730 nM.
Take `C[C@H]1C(=O)N(CCN(C)C)c2cccc(C(F)(F)F)c2C[C@H]1c1ccc(O)cc1`: the entries for the “Decrease in blood pressure” value in data set [1], in data set [2] and in data set [3] were 10%, 7% and 5%, respectively. This molecule yielded an IC50 in data set [4] (Oryctolagus cuniculus, Aorta) of 160 nM.
In the case of `COc1ccc([C@@H]2Cc3c(cccc3C(F)(F)F)N(CCN(C)C)C(=O)[C@@H]2C)cc1`, the “Decrease in blood pressure” value is 28% in data set [1], 22% in data set [2] and 22% in data set [3]. The IC50 in data set [4] (Oryctolagus cuniculus, Aorta) came to 76 nM.
With `COc1ccc([C@@H]2Cc3c(cccc3C(F)(F)F)N(CCN(C(C)C)C(C)C)C(=O)[C@@H]2C)cc1`, the “Decrease in blood pressure” value in data set [1] came out at 14%; in data set [2], 8%; in data set [3], 8%. Besides, half-maximal inhibition in data set [4] (Oryctolagus cuniculus, Aorta) (IC50) was put at 4200 nM.
Turning to `COc1ccc([C@@H]2Cc3c(cccc3C(F)(F)F)N(CCN(C)C)C(=O)[C@@H]2OC(C)=O)cc1`, the “Decrease in blood pressure” value stood at 31% in data set [1], 20% in data set [2] and 27% in data set [3]. In data set [4] (Oryctolagus cuniculus, Aorta), this molecule registered an IC50 of 150 nM.
With `COc1ccccc1[C@@H]1Cc2cc(Cl)ccc2N(CCN(C)C)C(=O)[C@@H]1OC(C)=O`, the “Decrease in blood pressure” value in data set [1] was 2%; in data set [2], 0%; in data set [3], 2%.
As for `COc1ccc([C@@H]2Cc3c(cccc3C(F)(F)F)N(CCNC(C)C)C(=O)[C@@H]2C)cc1`, the “Decrease in blood pressure” value in data set [1] is 17%; in data set [2] it was 10%; in data set [3] it was 15%. In addition, the IC50 in data set [4] (Oryctolagus cuniculus, Aorta) is 950 nM.
On to `CCC[C@H]1C(=O)N(CCN(C)C)c2ccccc2C[C@H]1c1ccc(OC)cc1`, for which the “Decrease in blood pressure” value in data set [1] came to 10%; in data set [2] it was 12%; in data set [3] it was 11%. In data set [4] (Oryctolagus cuniculus, Aorta), this molecule gave an IC50 of 340 nM.
For the molecule `CNC(=O)CN1C(=O)[C@H](OC(C)=O)[C@H](c2ccc(OC)cc2)Cc2c1cccc2C(F)(F)F`, the “Decrease in blood pressure” value in data set [1] was 13%; in data set [2] it was 10%; in data set [3], 8%. In data set [4] (Oryctolagus cuniculus, Aorta), this molecule had an IC50 of 6200 nM.
For `COc1ccc([C@@H]2Cc3c(cccc3C(F)(F)F)N(CC[N+](C)(C)C)C(=O)[C@@H]2C)cc1.[I-]`, the “Decrease in blood pressure” value in data set [1] stood at 25%; in data set [2], 21%; in data set [3], 22%. In addition, the IC50 in data set [4] (Oryctolagus cuniculus, Aorta) worked out at 6200 nM.
For the molecule `COc1ccc([C@@H]2Cc3c(cccc3C(F)(F)F)N(CCN(C)C(C)C)C(=O)[C@@H]2C)cc1`, the “Decrease in blood pressure” value in data set [1] was determined as 18%; in data set [2] it was 14%; in data set [3], 15%. This molecule had a 50% inhibitory concentration (IC50) in data set [4] (Oryctolagus cuniculus, Aorta) of 810 nM.
For the molecule `COc1cccc([C@@H]2Cc3cc(Cl)ccc3N(CCN(C)C)C(=O)[C@@H]2OC(C)=O)c1`, the “Decrease in blood pressure” value turned out to be 5% in data set [1], 3% in data set [2] and 2% in data set [3].
For `CNc1ccc([C@@H]2Cc3c(cccc3C(F)(F)F)N(CCN(C)C)C(=O)[C@@H]2C)cc1`, the “Decrease in blood pressure” value in data set [1] was 14%; in data set [2], 20%; in data set [3], 18%. This molecule showed a half-maximal inhibitory concentration (IC50) in data set [4] (Oryctolagus cuniculus, Aorta) of 330 nM.
Consider `COc1ccc([C@@H]2Cc3c(cccc3C(F)(F)F)N(CCN(C)C)C(=O)[C@@H]2C)cc1OC`, for which the results for the “Decrease in blood pressure” value in data set [1], in data set [2] and in data set [3] were 3%, 5% and 5%, respectively. In data set [4] (Oryctolagus cuniculus, Aorta), this molecule showed a half-inhibitory concentration (IC50) of 3800 nM.
As for `COc1ccc([C@@H]2Cc3c(cccc3C(F)(F)F)N(CC(C)N(C)C)C(=O)[C@@H]2C)cc1` (stereo in doubt; 15m), the “Decrease in blood pressure” value in data set [2] was found to be 12%; in data set [3], 16%. For the same molecule, the IC50 in data set [4] is 400 nM.
In the case of `COc1ccc([C@@H]2Cc3c(cccc3C(F)(F)F)N(C(C)CN(C)C)C(=O)[C@@H]2C)cc1` (stereo in doubt; 15n), the “Decrease in blood pressure” value in data set [1] was 15%. For the same molecule, 5900 nM corresponded to half-maximal inhibition in data set [4] (IC50).
